Test results as given in ChEMBL document CHEMBL1127651, “Molecular requirements for the inhibition of the tetracycline antiport protein and the effect of potent inhibitors on the growth of tetracycline-resistant bacteria” (J Med Chem, 1994).
Converted amounts (≈) assume the structure as drawn. The source made the active and inactive calls. The calls are words filed in the database; no cut-off is given here.

Legend:
Escherichia coli [1] = assay: (§1) Inhibitory activity against tetracycline uptake in everted membrane vesicles derived from Tc-resistant Escherichia coli bearing class B tetracycline resistance efflux protein (Tet); format: functional
In short: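 Everted inner membrane vesicles from E. coli D1-209 carrying plasmid R222 (class B Tc determinant on Tn10), energized with Li lactate; test compound added together with [³H]Tc. Accumulated [³H]Tc read at 2.5 min after energization, compared with uptake without analogue; CCCP-deenergized vesicles served as the negative control. IC50 = concentration giving 50% inhibition of uptake. Separately screened for disruption of the pH gradient by acridine orange fluorescence in vesicles from isogenic Tc-susceptible cells.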

Escherichia coli [2] = assay: Minimum inhibitory activity against tetracycline-susceptible Escherichia coli strain ML308-225; format: functional
In short: (§2)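 Broth dilution MIC in Luria broth. Two-fold dilutions from a 10 mg/mL stock in H₂O or 1:1 H₂O/MeOH, test range 200–0.030 µg/mL, incubated 18–20 h at 37 °C. MIC = lowest amount inhibiting growth.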

Escherichia coli [3] = assay: Minimum inhibitory activity against tetracycline-susceptible Escherichia coli strain ML308-225 (Tet A on plasmid pIP15); format: functional
In short: (§3)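 Inoculum about 10⁶ cfu/mL into two-fold dilutions from 200 to 0.030 µg/mL, made from a 10 mg/mL stock in H₂O or 1:1 H₂O/MeOH. Incubated 18–20 h at 37 °C; MIC = amount inhibiting growth.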

Escherichia coli [4] = assay: Minimum inhibitory activity against tetracycline-susceptible Escherichia coli strain ML308-225 (Tet B on plasmid R222); format: functional; in short: as §3
Escherichia coli [5] = assay: Minimum inhibitory activity against tetracycline-susceptible Escherichia coli strain ML308-225 (Tet B on plasmid R222) in combination with doxycycline; No effect; format: functional, organism-based
Escherichia coli [6] = assay: Minimum inhibitory activity against tetracycline-susceptible Escherichia coli strain D31m4; format: functional; in short: as §2
Enterococcus faecalis [7] = assay: Minimum inhibitory activity against tetracycline-susceptible Enterococcus faecalis strain ATCC 9790; format: functional; in short: as §2
Staphylococcus aureus [8] = assay: Minimum inhibitory activity against tetracycline-susceptible Staphylococcus aureus strain RN450 (Tet K on plasmid pT181); format: functional; in short: as §3
Staphylococcus aureus [9] = assay: Minimum inhibitory activity against tetracycline-susceptible Staphylococcus aureus strain RN450; format: functional; in short: as §2
Enterococcus faecalis [10] = assay: Minimum inhibitory activity against tetracycline-susceptible Enterococcus faecalis strain ATCC 9790 (Tet L on plasmid MV158); format: functional; settings: in the assay text read “tetracycline-resistant” for “tetracycline-susceptible”; in short: as §3
Escherichia coli [11] = assay: Minimum inhibitory activity against tetracycline-susceptible Escherichia coli strain D31m4 (Tet B on plasmid pHCMI); format: functional; settings: in the assay text read “tetracycline-resistant” for “tetracycline-susceptible”; in short: as §3
Escherichia coli [12] = assay: Growth inhibitory activity against tetracycline-resistant ML308-225 bacterial strain of Escherichia coli; format: functional, organism-based
In short: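 MIC by two-fold broth dilution in Luria broth from a 10 mg/mL stock, test range 200 to 0.030 µg/mL. Compounds dissolved in H2O or 1:1 H2O/MeOH. Inoculum about 10⁶ cfu/mL. Incubated 18–20 h at 37 °C. MIC taken as the lowest amount that inhibited growth.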

Escherichia coli [13] = assay: as §1; format: functional; remark: listed apart in the source
In short: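 Everted inner-membrane vesicles from E. coli D1-209 carrying plasmid R222 (class B Tet on Tn10). Vesicles energized with Li lactate and given [³H]Tc together with the analogue. Accumulation read at 2.5 min against uptake without analogue. CCCP-deenergized vesicles served as negative control. IC50 is the concentration giving 50% inhibition of [³H]Tc uptake.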

Escherichia coli [14] = assay: Minimum inhibitory activity against tetracycline-susceptible Escherichia coli strain ML308-225 (Tet B on plasmid R222) in combination with doxycycline; no effect; format: functional, organism-based

## CC(=O)OC1=CC[C@H]2CC3C(=C(O)c4c(O)cccc4C3O[Si](C)(C)C(C)(C)C)C(=O)[C@H]2C1 (stereo partly specified)
Escherichia coli [1]
  IC50: > 150 µM

## CC1CC(=O)C2=C(O)c3c(O)ccc(O)c3CC2C1 (stereo unspecified)
Escherichia coli [1]
  IC50: > 130 µM

## CC(=O)C1CCC2C(=O)C3=C(O)c4c(O)ccc(O)c4CC3CC2C1 (stereo unspecified)
Escherichia coli [1]
  IC50: > 75 µM

## COC(=O)C12Oc3ccc(-c4ccc5c(c4O)C(O)=C4C(=O)CC(C)C(O)C4(C(=O)OC)O5)c(O)c3C(O)=C1C(=O)CC(C)C2O (stereo unspecified)
Escherichia coli [1]
  IC50: > 75 µM

## CN(C)c1ccc(O)c2c1CC1CC3[C@H](N(C)C)C(=O)C(C(N)=O)=C(O)[C@@]3(O)C(O)=C1C2=O (stereo partly specified)
Escherichia coli [1]
  IC50: 2.3 µM

## COc1cc(O)c2c(c1)C(=O)c1cc3c(c(O)c1C2=O)C(OC1OC(C)C(O)C(O)C1OC)C(OC)C(C)(O)C3=O (stereo unspecified)
Escherichia coli [1]
  IC50: > 75 µM

## COC(C(=O)[C@@H](O)C(C)O)C1Cc2cc3cc(O)c(C)c(O)c3c(O)c2C(=O)C1O (stereo partly specified)
Escherichia coli [1]
  IC50: > 100 µM

## CN(C)[C@@H]1C(=O)C(C(N)=O)=C(O)[C@@]2(O)C(O)=C3C(=O)c4c(ccc([N+](=O)[O-])c4O)CC3CC12 (stereo partly specified)
Escherichia coli [1]
  IC50: 12.3 µM

## CN(C)[C@@H]1C(=O)C(C(N)=O)=C(O)[C@@]2(O)C(O)=C3C(=O)c4c(O)cccc4[C@H](CSCCCCl)C3[C@H](O)C12 (stereo partly specified)
Escherichia coli [2]
  MIC: 10 µg/mL (≈ 18.1 µM)
Escherichia coli [3]
  MIC: 50 µg/mL (≈ 90.4 µM)
Escherichia coli [4]
  MIC: > 50 µg/mL
Escherichia coli [5]
  MIC: inactive
Escherichia coli [6]
  MIC: 2.5 µg/mL (≈ 4.52 µM)
Enterococcus faecalis [7]
  MIC: 0.6 µg/mL (≈ 1.08 µM)
Staphylococcus aureus [8]
  MIC: 6.25 µg/mL (≈ 11.3 µM)
Staphylococcus aureus [9]
  MIC: 0.6 µg/mL (≈ 1.08 µM)
Escherichia coli [1]
  IC50: 0.6 µM
Enterococcus faecalis [10]
  MIC: 1.56 µg/mL (≈ 2.82 µM)
Escherichia coli [11]
  MIC: 6.25 µg/mL (≈ 11.3 µM)

## COc1ccc(Cl)c2c1C(=O)CC(CC(=O)O)S2 (stereo unspecified)
Escherichia coli [1]
  IC50: > 150 µM

## C[C@H]1c2cccc(O)c2C(=O)C2=C(O)[C@]3(O)C(=O)C(C(N)=O)=C(O)[C@@H](N(C)C)[C@@H]3[C@@H](O)[C@@H]21.O [DOXYCYCLINE]
Escherichia coli [12]
  IC50: 9.2 µM
Escherichia coli [3]
  MIC: 50 µg/mL
Escherichia coli [4]
  MIC: > 50 µg/mL
Escherichia coli [6]
  MIC: 0.5 µg/mL
Enterococcus faecalis [7]
  MIC: 0.25 µg/mL
Staphylococcus aureus [8]
  MIC: 12.5 µg/mL
Staphylococcus aureus [9]
  MIC: 0.25 µg/mL
Escherichia coli [13]
  MIC: 0.5 µg/mL
Escherichia coli [1]
  IC50: > 75 µM
Enterococcus faecalis [10]
  MIC: 6.25 µg/mL
Escherichia coli [11]
  MIC: 12.5 µg/mL

## COC(C(=O)[C@@H](O)[C@@H](C)O)C1Cc2cc3cc(O)cc(O)c3c(O)c2C(=O)C1O (stereo partly specified)
Escherichia coli [1]
  IC50: > 100 µM

## CC(=O)Oc1cccc2c1C(=O)C1=C(O)[C@]3(OC(C)=O)C(O)=C(C(N)=O)C(=O)[C@@H](N(C)C)C3CC1[C@]2(C)O (stereo partly specified)
Escherichia coli [1]
  IC50: > 75 µM

## O=CCC1CC(=O)c2c(O)ccc(Cl)c2S1 (stereo unspecified)
Escherichia coli [1]
  IC50: > 75 µM

## O=CCC1CC(=O)c2c(O)cccc2S1 (stereo unspecified)
Escherichia coli [1]
  IC50: > 75 µM

## O=C1c2ccc(O)c(O)c2C(=O)c2c(O)ccc(O)c21 [QUINALIZARIN]
Escherichia coli [1]
  IC50: > 150 µM

## C=C1c2cccc(O)c2C(=O)C2(Cl)C(=O)[C@]3(O)C(O)=C(C(N)=O)C(=O)[C@@H](N(C)C)C3CC12 (stereo partly specified)
Escherichia coli [1]
  IC50: > 75 µM

## CC(=O)SC[C@H]1c2cccc(O)c2C(=O)C2=C(O)[C@]3(O)C(O)=C(C(N)=O)C(=O)[C@@H](N(C)C)C3[C@@H](O)C21 (stereo partly specified)
Escherichia coli [1]
  IC50: 4.6 µM

## CCCSC[C@H]1c2cccc(O)c2C(=O)C2=C(O)[C@]3(O)C(O)=C(C(N)=O)C(=O)[C@@H](N(C)C)C3[C@@H](O)C21 (stereo partly specified)
Escherichia coli [2]
  MIC: 40 µg/mL (≈ 77.1 µM)
Escherichia coli [3]
  MIC: > 50 µg/mL
Escherichia coli [4]
  MIC: > 50 µg/mL
Escherichia coli [5]
  MIC: inactive
Escherichia coli [6]
  MIC: 10 µg/mL (≈ 19.3 µM)
Enterococcus faecalis [7]
  MIC: 1.25 µg/mL (≈ 2.41 µM)
Staphylococcus aureus [8]
  MIC: 12.5 µg/mL (≈ 24.1 µM)
Staphylococcus aureus [9]
  MIC: 0.6 µg/mL (≈ 1.16 µM)
Enterococcus faecalis [10]
  MIC: 1.56 µg/mL (≈ 3.01 µM)
Escherichia coli [11]
  MIC: 12.5 µg/mL (≈ 24.1 µM)

## CC(=O)OC1=C(Sc2ccccc2)C[C@H]2Cc3cc4cccc(O)c4c(O)c3C(=O)[C@H]2C1
Escherichia coli [1]
  IC50: > 150 µM

## COC(=O)c1c(O)cccc1CC1CC(=O)[C@@]2(O)C(O)=C(C(N)=O)C(=O)[C@@H](N(C)C)C2C1 (stereo partly specified)
Escherichia coli [1]
  IC50: > 75 µM

## COc1cc(O)c2c(c1Cl)CC1CC3[C@H](N(C)C)C(=O)C(C(N)=O)=C(O)[C@@]3(O)C(O)=C1C2=O (stereo partly specified)
Escherichia coli [1]
  IC50: 19.5 µM

## Cc1cc(O)c2c(c1O)C(=O)c1cc(O)cc(O)c1C2=O [CATENARIN]
Escherichia coli [1]
  IC50: > 150 µM

## CN(C)[C@@H]1C(=O)C(C(N)=O)=C(O)[C@@]2(O)C(O)=C3C(=O)c4c(O)cccc4[C@H](CSCCC(=O)O)C3CC12 (stereo partly specified)
Escherichia coli [14]
  MIC: inactive
Escherichia coli [2]
  MIC: > 40 µg/mL
Escherichia coli [3]
  MIC: > 50 µg/mL
Escherichia coli [4]
  MIC: > 50 µg/mL
Escherichia coli [6]
  MIC: 20 µg/mL (≈ 37.6 µM)
Enterococcus faecalis [7]
  MIC: 10 µg/mL (≈ 18.8 µM)
Staphylococcus aureus [8]
  MIC: 12.5 µg/mL (≈ 23.5 µM)
Staphylococcus aureus [9]
  MIC: 2.5 µg/mL (≈ 4.69 µM)
Enterococcus faecalis [10]
  MIC: 3.12 µg/mL (≈ 5.86 µM)
Escherichia coli [11]
  MIC: > 50 µg/mL

## COc1cc(O)c2c(c1)C(=O)c1cc3c(c(O)c1C2=O)C(OC1OC(C)C(OC)C(O)C1OC)C(OC)C(C)(O)C3=O (stereo unspecified)
Escherichia coli [1]
  IC50: > 75 µM

## CN(C)[C@@H]1C(=O)C(C(N)=O)=C(O)[C@@]2(O)C(=O)C3(F)C(=O)c4c(O)cccc4CC3CC12 (stereo partly specified)
Escherichia coli [1]
  IC50: > 75 µM

## CN(C)[C@@H]1C(=O)C(C(N)=O)=C(O)[C@@]2(O)C(O)=C3C(=O)c4c(O)cccc4[C@H](CS)C3[C@H](O)C12 (stereo partly specified)
Escherichia coli [1]
  IC50: 4.6 µM

## CN(C)c1ccc2c(c1O)C(=O)C1=C(O)[C@]3(O)C(O)=C(C(N)=O)C(=O)[C@@H](N(C)C)C3CC1C2 (stereo partly specified)
Escherichia coli [1]
  IC50: 15.4 µM

## COc1cccc2c1C(=O)c1c(O)c3c(c(O)c1C2=O)C[C@@](O)(C(=O)CO)C[C@@H]3O[C@H]1C[C@H](N)[C@H](O)[C@H](C)O1 [DOXORUBICIN]
Escherichia coli [1]
  IC50: > 75 µM

## CN(C)[C@@H]1C(=O)C(C(N)=O)=C(O)[C@@]2(O)C(=O)C3C(=O)c4c(O)ccc(Cl)c4[C@@](C)(O)C3CC12 (stereo partly specified)
Escherichia coli [1]
  IC50: > 75 µM

## CN(C)[C@@H]1C(=O)C(C(N)=O)=C(O)[C@@]2(O)C(O)=C3C(=O)c4c(O)cccc4SC3CC12 (stereo partly specified)
Escherichia coli [1]
  IC50: 4.6 µM

## O=C(O)CC1CC(=O)c2c(O)ccc(Cl)c2S1 (stereo unspecified)
Escherichia coli [1]
  IC50: > 150 µM

## CN(C)[C@@H]1C(=O)C(C(N)=O)=C(O)[C@@]2(O)C(O)=C3C(=O)c4c(O)cccc4[C@H](C[S+]([O-])c4ccccc4)C3CC12 (stereo partly specified)
Escherichia coli [1]
  IC50: 0.7 µM
